Assay results pooled from the literature.
Lines come from different studies, so protocols differ.
CYP3A4: Cytochrome P450 3A4 (CYP3A4, Homo sapiens, UniProt P08684)
F12: Coagulation factor XII (F12, Homo sapiens, UniProt P00748)
ADORA2B: Adenosine receptor A2b (ADORA2B, Homo sapiens, UniProt P29275)

| SMILES | target | assay | system | setting | endpoint | value |
| --- | --- | --- | --- | --- | --- | --- |
| COc1cc(O)c2c(c1)C(=O)c1cc(C)cc(O)c1C2=O | CYP3A4 | enzyme activity, inhibitor | human, liver microsomes | pH 7.4, testosterone probe | IC50 | 13.5 µM |
| O=c1oc(-c2cccnc2)nc2ccccc12 | F12 | enzyme activity, inhibitor, absorbance | – | pH 7.4 | IC50 | > 50 µM |
| Oc1ccc2c(c1)CC[C@H](c1ccccc1)[C@@H]2c1ccc(OCCN2CCCC2)cc1 | Progesterone receptor (PGR, Homo sapiens, UniProt P06401) | ligand displacement, radioligand | – | – | IC50 | 0.069 µM |
| CC(C)=CCNc1ncnc2c1ncn2[C@@H]1O[C@H](CO)[C@@H](O)[C@H]1O | ADORA2B | G protein activation, agonist | – | – | EC50 | 84 µM |
| CO[C@]1(C(=O)N[C@@H](C)c2ccc(-n3cc(F)cn3)nc2)CC[C@H](c2nc(C)cc(Nc3cc(C)[nH]n3)n2)CC1 | CYP3A4 | enzyme activity, inhibitor | human, liver microsomes | – | Ki | 24 µM |
| O=c1oc(-c2ccco2)nc2ccccc12 | F12 | enzyme activity, inhibitor, absorbance | – | pH 7.4 | IC50 | > 50 µM |
| O=c1cc(-c2ccc(O)cc2)oc2c([C@@H]3OC[C@H](O)[C@H](O)[C@H]3O)c(O)c([C@@H]3O[C@H](CO)[C@@H](O)[C@H](O)[C@H]3O)c(O)c12 | Calcium/calmodulin-dependent protein kinase type II subunit gamma (CAMK2G, Homo sapiens, UniProt Q13555) | enzyme activity, inhibitor | – | – | IC50 | 189 µM |
| COc1ccc(-c2cc(OCC(=O)N(C)Cc3cccnc3C)nc(-n3nc(C)cc3C)n2)cc1 | Leucyl-cystinyl aminopeptidase (LNPEP, Homo sapiens, UniProt Q9UIQ6) | enzyme activity, inhibitor, fluorescence | – | – | IC50 | 0.157 µM |
| CN(C)c1ncnc2c1ncn2[C@@H]1O[C@H](CO)[C@@H](O)[C@H]1O | ADORA2B | G protein activation, agonist | – | – | EC50 | 22 µM |
